Beta cell apopt = blocks beta cell apoptosis | actives 0.8% (n = 300,000) | protection from apoptosis, % (test concentration not listed) | INS-1E cytokine-induced death, ATP luminescence, 48 h; percent of positive-control rescue, neutral wells zero | AID 435005;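 active = Every replicate reaches about 75%, or at least half do and their mean reaches it too, limit read from the data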;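 note: 0% = cytokine-treated negative control wells and 100% = positive control rescue; higher means more ATP so stronger rescue from cytokine killing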
UPR XBP1 act = adaptive UPR (XBP1) activation. actives 0.33% (n = 330,000). AID 463104. CHO-XBP1 luciferase reporter, IRE1-XBP1 UPR activation, luminescence; percent of tunicamycin response, DMSO as zero. activation, % at 20 µM;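 active = versus positive control, 20 µM dose yields 30% or more activation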;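 note: 100% = tunicamycin at 10 µg/mL and 0% = DMSO only wells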
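incubation = overnight seeding at 37 °C, 6 h compound treatment at 37 °C | assay system = CHO-XBP1 cells stably carrying IRE1-XBP1-driven luciferase reporter | input = 1000 cells per well | detection = luciferase luminescence | dosing = single point, 20 µM final compound, 1% DMSO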
Mdm2-MdmX inh = disrupts the human Mdm2-MdmX interaction; SaOS-2 split-luciferase Mdm2/MdmX complementation, luminescence; inhibition, % at 8 µM; actives 3% (n = 330,000); AID 485346;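 active = inhibition of at least 50% at 8 µM in the primary screen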
Target sequence (O15151 whole entry, looked up): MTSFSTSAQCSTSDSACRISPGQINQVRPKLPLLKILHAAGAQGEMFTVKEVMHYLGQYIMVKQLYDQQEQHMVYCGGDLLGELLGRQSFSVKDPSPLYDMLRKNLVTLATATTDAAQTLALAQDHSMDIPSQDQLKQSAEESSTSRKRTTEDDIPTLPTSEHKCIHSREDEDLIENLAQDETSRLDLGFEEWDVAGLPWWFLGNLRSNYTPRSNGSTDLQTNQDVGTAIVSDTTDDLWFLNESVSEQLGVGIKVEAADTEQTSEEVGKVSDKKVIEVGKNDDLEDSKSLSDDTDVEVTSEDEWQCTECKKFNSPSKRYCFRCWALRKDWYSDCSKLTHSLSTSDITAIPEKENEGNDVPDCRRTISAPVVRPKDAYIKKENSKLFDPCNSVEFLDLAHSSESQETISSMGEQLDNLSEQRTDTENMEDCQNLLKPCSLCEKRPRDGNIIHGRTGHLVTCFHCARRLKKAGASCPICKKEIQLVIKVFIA
Target sequence (Q00987 whole entry, looked up): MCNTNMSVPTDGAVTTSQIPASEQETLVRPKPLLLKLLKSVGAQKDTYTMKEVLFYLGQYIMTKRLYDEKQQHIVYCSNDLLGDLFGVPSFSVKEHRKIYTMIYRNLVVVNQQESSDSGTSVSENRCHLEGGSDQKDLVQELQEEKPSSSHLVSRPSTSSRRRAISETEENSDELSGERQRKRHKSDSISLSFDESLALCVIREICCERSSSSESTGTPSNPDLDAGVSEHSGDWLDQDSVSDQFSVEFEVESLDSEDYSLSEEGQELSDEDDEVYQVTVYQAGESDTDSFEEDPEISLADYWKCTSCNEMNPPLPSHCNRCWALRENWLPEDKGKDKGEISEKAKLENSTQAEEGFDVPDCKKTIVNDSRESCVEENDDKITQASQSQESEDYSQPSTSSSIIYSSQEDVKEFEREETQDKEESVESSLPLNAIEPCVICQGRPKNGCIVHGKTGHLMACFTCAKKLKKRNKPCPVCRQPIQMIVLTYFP
T cruzi repl = blocks replication of Trypanosoma cruzi; AID 1885; actives 1.4% (n = 300,000); T. cruzi beta-gal in NIH3T3, luminescence, 90 h; inhibition, % (no concentration beside the values);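 active = mean inhibition across valid replicates above about 55%, limit read from the data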;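 note: signal also drops with host cell toxicity which is not excluded here; 0% = plate median of DMSO wells and 100% = zero luminescence signal; higher percent means less beta-gal luminescence so fewer parasites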
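Material: NIH/3T3 host cells with β-galactosidase reporter T. cruzi; Input: 5,000 host fibroblasts per well; Medium: DMEM, 2% fetal bovine serum; Compound: 50 nL DMSO compound solution per well; Schedule: 3 h host attachment, then at least 90 h co-culture; Detection: luminescent β-galactosidase signal after 60 min lysis.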
CSC inhib = cancer stem cell inhibition. inhibition, % at 7.5 µM. AID 2717. cancer stem cell-like cells viability, luminescence. actives 1.1% (n = 300,000); in the data active = inhibition above about 75%; tested in HMLE shEcad cells
CHOP UPR activ = activators of apoptotic arm of unfolded protein response (CHOP); CHO-CHOP luciferase reporter, UPR activation, luminescence; percent of tunicamycin response over DMSO baseline; activation, % at 10 µM; actives 0.34% (n = 330,000); AID 449763;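 active = at 10 µM dose, activation of 40% or more, normalized to positive control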;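 note: 100% = tunicamycin at 10 µg/mL and 0% = DMSO alone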
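Test system: CHO-CHOP cells, stable luciferase reporter of PERK-eIF2a-CHOP signalling | Quantity: 500 CHO-CHOP cells per well | Buffer or medium: F12 plus 10% serum | Compound dosing: 10 µM single point, 0.5% DMSO | Schedule: 6 h compound treatment, 37 °C | Signal: Luciferase luminescence | Control set: Tunicamycin high control, DMSO low control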
Mdm2-MdmX conf = human Mdm2/MdmX binding inhibition, confirmed; AID 489028; luminescent assay; shares compounds with Mdm2-MdmX inh; actives 55% (n = 10,000); inhibition, % at 8 µM; in the data active = inhibition above about 40%
FLuc counter = full-length luciferase inhibition in Mdm2/MdmX counter-screen. actives 77% (n = 6,200). shares compounds with Mdm2-MdmX inh. SaOS-2 full-length luciferase counterscreen, luminescence. inhibition, % at 8 µM. AID 504607;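 active = mean inhibition at 8 µM reaching about 37%, which flags the compound as non-specific, limit read from the data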;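 note: p53-null SaOS-2 cells with luciferase driven by a doxycycline-inducible promoter; compound on cells about two nights before reading with doxycycline added after day one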
The depositor's hits bear a star; nt = not tested or not shown. Only some compounds are listed: those with a hit (about 5% of all), similar ones and a draw of the others.

SMILES	Beta cell apopt	UPR XBP1 act	Mdm2-MdmX inh	T cruzi repl	CSC inhib	CHOP UPR activ	Mdm2-MdmX conf	others
CCc1[nH]nc(C(=O)NC2CCCN(Cc3ccccc3F)C2)c1C (stereo not drawn)	nt	-2	17	2	-5	-1	nt
O=C(Cn1nnc(-c2ccccc2NC(=O)c2ccccc2F)n1)NCc1ccco1	nt	19	50*	-6	-11	3	24
CCOc1cc(N2CCOCC2)c(OCC)cc1NC(=O)c1cc(-c2ccco2)nc2ccccc12	16	-4	70*	-17	12	4	66*	FLuc counter=72*
CCOC(=O)N/N=C\C=C\c1ccco1	-7	3	-26	5	-5	2	nt
[N-]=[N+]=NCCN1CCN(CCc2ccccc2)CCC1=O	0	0	3	-6	-4	-1	nt
CCn1c(=O)c(CCC(=O)N2CCN(c3ccccn3)CC2)c(C)c2c(C)nn(-c3cccc(C)c3)c21	2	-3	53*	58*	5	3	14
Cn1cc(/C=N/NC(=O)c2ccccc2O)c2ccccc21	2	0	11	-15	-9	7	nt
Cc1cc(=O)oc2cc(NC(=O)c3cccc(Br)c3)ccc12	43	0	66*	5	17	7	-32
O=C(Cn1nc(C(=O)O)c2ccccc2c1=O)Nc1cccc(S(=O)(=O)N2CCCCC2)c1	-2	-4	6	nt	0	0	nt
O=C(Nc1nc(NC(=O)c2ccco2)n(-c2ccccc2)n1)c1ccccc1	89*	5	74*	2	27	-1	64*	FLuc counter=46*
O=C(NC1CCN(C(=S)NCc2ccco2)CC1)NC12CC3CC(CC(C3)C1)C2	0	-1	11	10	-5	0	nt
CCC(CC)C(=O)Nc1cccc(-c2ccc3nncn3n2)c1	-4	-2	-12	-11	-8	1	nt
CCN(Cc1ccccc1)S(=O)(=O)c1ccc(C(=O)N(CCCN(C)C)c2nc3cc(C)cc(C)c3s2)cc1	nt	18	98*	45	102*	24	55*	FLuc counter=68*
Cc1nn(-c2ccccc2)c2c1C(c1ccc(O)c(O)c1)N1C(=N2)C(Nc2ccccc2)=Nc2ccccc21 (stereo not drawn)	15	0	83*	51	90*	0	45*	FLuc counter=40*
CC1=CC(=C2C(=O)c3ccccc3C2=O)C=C(C)N1C	2	2	-33	9	-2	4	nt
Cc1cccc(C(C)C)c1NC(=O)c1c(-c2ccccc2)noc1C	-13	-5	-7	-2	-2	0	nt
CC1(C)C[C@H]2C3=CCC4[C@@]5(C)CC[C@H](O[C@@H]6O[C@H](C(=O)O)[C@@H](O)[C@H](O)[C@H]6O)[C@@](C)(CO)C5CC[C@@]4(C)[C@]3(C)C[C@H](O)[C@@]2(CO)[C@@H](O)[C@@H]1O (stereo partly drawn)	-4	-4	7	nt	-7	0	nt
CCOC(=O)c1ccccc1NC(=O)Cc1ccc(OC)c(S(=O)(=O)N2CCOCC2)c1	-4	-3	21	nt	-1	0	nt
CCN1CCc2c(C#N)c(N3CCCCC3)nc(N3CCOCC3)c2C1	0	2	4	49	5	-1	nt
CCOc1ccccc1NC(=O)NCc1ccc2c(c1)OCO2	2	-8	-17	-3	-3	0	nt
Cc1ccc(NC(=O)CCN2C(=O)c3cccc4cccc(c34)C2=O)cc1	-3	-2	0	16	12	1	nt
Cc1onc(-c2ccccc2)c1C(=O)Nc1sc2c(c1C#N)CCC(C)C2 (stereo not drawn)	19	-2	59*	-1	139*	2	55*	FLuc counter=56*
Oc1ccccc1N1CCN(c2ncnc3scc(-c4ccccc4)c23)CC1	5	3	59*	0	26	1	30
CCc1nnc(NC(=O)CSc2nnc3c(C)cc4c(C)ccc(C)c4n23)s1	4	-2	60*	-23	64	1	65*	FLuc counter=58*
CCC(=O)NC(c1cc(Cl)c2cccnc2c1O)C(C)C (stereo not drawn)	105*	8	53*	nt	35	3	53*	FLuc counter=10
SMILES	Beta cell apopt	UPR XBP1 act	Mdm2-MdmX inh	T cruzi repl	CSC inhib	CHOP UPR activ	Mdm2-MdmX conf	others
CCOC(=O)C1=C(CCc2ccccc2)NC(=O)NC1c1ccc(C#N)cc1 (stereo not drawn)	-6	-2	13	0	-3	-1	nt
CCc1ccccc1N(C(C)=O)c1nc(CN=C=S)cs1	5	-6	-11	-15	7	-1	nt
CC(Oc1ccc(Br)cc1)C(=O)Nc1nc(-c2ccccn2)cs1 (stereo not drawn)	nt	3	80*	69*	89*	4	71*	FLuc counter=35
Cc1ccc(NC(=O)NCCCN2CCCC2=O)cc1C	-5	-1	-13	11	6	2	nt
Cc1noc(C)c1CSCC(=O)Nc1nc(-c2ccc(F)c(F)c2)cs1	5	-3	30	2	11	0	nt
COc1ccc(-c2cccc([C@H]3[C@@H]4C=CC[C@@H](C)[C@@H]4C(=O)N3Cc3ccccc3)c2)cc1	nt	-1	18	nt	nt	2	nt
COc1cccc(/C=C2\SC(=S)N(CCC(=O)NCCc3ccc(O)cc3)C2=O)c1	-19	-5	99*	-21	51	1	84*	FLuc counter=35
N=C(N)N=Nc1c(O)[nH]c2ccc(Br)cc12	3	-1	40	17	-12	-1	nt
Cc1sc(NC(=O)c2ccco2)c(CN2CCC(C)CC2)c1C	-3	0	-22	21	26	0	nt
COc1cccc([C@@H]2Oc3ccc(OC)cc3C(=O)[C@H]2OC(=O)N[C@H](C)C2CCCCC2)c1	1	4	43	26	-4	7	nt
CCCCn1cnc2c(oc3ccccc32)c1=O	-4	-3	-27	6	12	6	nt
COc1cc2c(cc1OC)C(c1cccs1)N(C(=O)C(C)C)CC2 (stereo not drawn)	-4	-4	-1	-1	18	-2	nt
COc1ccccc1NC(=O)c1c(Nc2ccccc2C)sc(C(=O)Nc2cccc(Cl)c2)c1N	nt	-1	75*	13	74	23	27
CC1CCN(C(=O)CSc2nc3c(c(=O)n2C)SC(C)C3)CC1 (stereo not drawn)	nt	-2	-3	-1	-3	-2	nt
CC(=O)Nc1ccc(S(=O)(=O)N(C)c2ccc(OCC(=O)Nc3ccccc3C(C)=O)cc2)cc1	nt	-1	13	nt	nt	1	nt

High-throughput results deposited in PubChem by several laboratories.
